Experimental data taken from ChEMBL document CHEMBL3797041, “Discovery of potent, reversible MetAP2 inhibitors via fragment based drug discovery and structure based drug design-Part 2” (Bioorg Med Chem Lett, 2016).

What was measured:
[1] = target: T1, Cytochrome P450 1A2 (Homo sapiens, UniProt P05177); test: Inhibition of human CYP1A2 expressed in Escherichia coli DH5alpha; type: ADME
T1 sequence (P05177 whole entry): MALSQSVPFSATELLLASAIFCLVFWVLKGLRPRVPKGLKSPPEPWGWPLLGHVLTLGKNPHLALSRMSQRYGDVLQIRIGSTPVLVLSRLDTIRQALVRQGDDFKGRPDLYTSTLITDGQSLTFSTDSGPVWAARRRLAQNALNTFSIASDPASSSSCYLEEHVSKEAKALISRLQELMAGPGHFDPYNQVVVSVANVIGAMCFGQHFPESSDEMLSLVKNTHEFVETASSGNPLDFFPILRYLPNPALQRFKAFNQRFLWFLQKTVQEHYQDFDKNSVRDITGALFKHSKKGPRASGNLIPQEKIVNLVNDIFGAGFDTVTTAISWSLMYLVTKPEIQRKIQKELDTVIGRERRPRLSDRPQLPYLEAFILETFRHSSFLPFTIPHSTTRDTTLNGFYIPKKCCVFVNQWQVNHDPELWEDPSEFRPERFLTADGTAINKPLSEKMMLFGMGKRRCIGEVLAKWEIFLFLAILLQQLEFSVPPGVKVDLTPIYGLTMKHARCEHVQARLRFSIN

[2] = AUC in Sprague-Dawley rat at 2.9 mg/kg, po; type: ADME, organism-based; conditions: in vivo
[3] = Half life in Sprague-Dawley rat at 2.9 mg/kg, po; type: ADME, organism-based; conditions: in vivo
[4] = Clearance in Sprague-Dawley rat at 2.9 mg/kg, po; type: ADME, organism-based; conditions: in vivo
[5] = test system: Rattus norvegicus; test: Volume of distribution in Sprague-Dawley rat at 2.9 mg/kg, po; type: ADME, organism-based; conditions: in vivo
[6] = Oral bioavailability in Sprague-Dawley rat at 2.9 mg/kg; type: ADME, organism-based; conditions: in vivo
[7] = test system: Mus musculus; test: Antiobesity in diet-induced obese mouse model assessed as decrease in body weight at 30 mg/kg, po qd for 7 days relative to control; type: functional; conditions: 168 h
Summary of the method: (§1)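 DIO mice were dosed by oral gavage once daily for 7 days, with a vehicle-dosed cohort as the comparator. Body weight was read relative to the vehicle group, and food intake and activity levels were monitored in dosed and vehicle cohorts. In some studies, animals were first acclimated to gavage for a few weeks, until their weights stopped changing, before dosing began.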

[8] = test system: Mus musculus; test: Toxicity in diet-induced obese mouse model assessed as effect on food intake at 30 mg/kg, po qd for 7 days; type: organism-based; conditions: in vivo, 168 h; summary of the method: as §1
[9] = test system: Mus musculus; test: Toxicity in diet-induced obese mouse model assessed as effect on activity levels at 30 mg/kg, po qd for 7 days; type: organism-based; conditions: in vivo, 168 h; summary of the method: as §1

SMILES | IC50 [1] [µM] | further results
O=C(NCCO)c1ccc(-n2c3ccc(F)cc3c3[nH]ncc32)cc1 | 7.94 | –
Cc1nc2[nH]cnc2cc1-n1c2ccc(F)cc2c2[nH]ncc21 | 3.16 | AUC [2]: 2240 ng·h/mL; half-life [3]: 6 h; CL/F [4]: 17.2 mL/min/kg; Vd [5]: 1.597 L/kg; bioavailability [6]: 70%; inhibition in vivo at 30 mg/kg [7]: 4%; Activity [8]: Non-toxic; Activity [9]: Non-toxic
Cc1c(-n2c3ccc(F)cc3c3[nH]ncc32)cnc2[nH]cnc12 | > 50.1 | –
Cc1cc(C(=O)NCCO)ccc1-n1c2ccc(F)cc2c2[nH]ncc21 | 7.94 | –
Cc1nc2c(cc1-n1c3ccc(F)cc3c3[nH]ncc31)ncn2C | 20 | –

Second part, led by results:

IC50 [1] [µM] | SMILES | further results
0.126 | Fc1ccc2c(c1)c1[nH]ncc1n2-c1cccnc1 | –
0.0631 | Clc1ccc2c3[nH]ncc3n(-c3cccnc3)c2c1 | –
0.0501 | Fc1cc2c3[nH]ncc3n(-c3cccnc3)c2cc1F | –
0.158 | Nc1ncc(-n2c3ccc(F)cc3c3[nH]ncc32)cc1Cl | –
